Measured values from article PMC9214057 (Acta Pharmaceutica Sinica. B, 2022).
Residues, ends and D or L forms follow the SMILES beside them. *: point of attachment. Cbz = O=C(OCc1ccccc1)*

Assays:
human SCC-3 tumor = conditions: 20 mg/kg; cited from earlier work
[1] = system: PD-1/NFAT reporter-Jurkat cells; assay: PD-L1 cell-based assay
B16F10 tumor = conditions: 60 mg/kg; cited from earlier work
hPD-L1 MC38 cells = assay: PD-L1 expression and localisation by Western blotting / immunofluorescence; assay type: cell-based, mouse; conditions: 24 h
In short: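 hPD-L1 MC38 cells were exposed for 24 h. For immunofluorescence, cells on glass-bottom dishes were treated at 1 and 10 μmol/L, fixed, permeabilized, stained overnight with anti-PD-L1, then Alexa Fluor 488 secondary with DAPI, and imaged by confocal microscopy. For Western blotting, whole cells were treated at 0.1–10 μmol/L. Per lane, 60 μg protein was run on 10% SDS-PAGE and transferred to nitrocellulose. Primary antibody was 1:1000 overnight at 4 °C; β-actin or Na/K-ATPase served as loading control. Bands were quantified by densitometry.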

PD-L1 = conditions: cited from earlier work

COc1nc(OCc2cccc(-c3ccccc3)c2C)ccc1CNCCNC(C)=O [BMS202]
inhibition rate in humanized mouse-transplanted human SCC-3 tumor (human SCC-3 tumor): 41%
concentration required in the T cell activation assay [1]: more than 10 μmol/L
inhibition rate in B16F10 tumor (B16F10 tumor): 50.1%

CC(C)C[C@@H](C=O)NC(=O)[C@H](CC(C)C)NC(=O)[C@H](CC(C)C)NC(=O)OCc1ccccc1 [MG132] (Cbz-Leu-Leu-Leu-aldehyde)
PD-L1 protein expression / distribution (hPD-L1 MC38 cells): increased

CCN(CC)CCCC(C)Nc1ccnc2cc(Cl)ccc12 (stereo not drawn) [chloroquine]
PD-L1 protein expression / distribution (hPD-L1 MC38 cells): increased

C[C@@H](O)[C@H](NC(=O)N[C@@H](CC(N)=O)c1nc([C@@H](N)CO)no1)C(=O)O [CA-170]
direct binding to PD-L1 (PD-L1): no direct binding
